ChEMBL document CHEMBL1147367, “Bioactive furanonaphthoquinones from Crescentia cujete” (J Nat Prod, 1993)
Values after ≈ are worked out from the molar mass of the structure shown.

Columns and labels:
Saccharomyces cerevisiae [1] = test: DNA damaging activity against DNA repair-deficient RS 322YK (rad 52Y) yeast assessed as drug level required to produce 12 mm zone of inhibition; type: functional
Method in brief: (§1)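 Agar well-diffusion test on yeast: sample placed in 100 μl wells and growth-inhibition zones measured. Potency given as IC12 in μg/ml, the concentration giving a 12 mm inhibition zone. rad 52 strain RS 322 YK lacks the recombination pathway for double-strand-break repair. RS 188 N is the repair-proficient RAD+ counterpart.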

Saccharomyces cerevisiae [2] = test: DNA damaging activity against RS 188N (RAD+) yeast assessed as drug level required to produce 12 mm zone of inhibition; type: functional; method in brief: as §1
Vero = test: Cytotoxicity against african green monkey Vero cells; type: cell-based; conditions: Chlorocebus sabaeus
Method in brief: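 Vero cells exposed to compound for 72 h; viability read by XTT staining; IC50 given in μg/ml.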

SMILES | IC12 (Saccharomyces cerevisiae [1]) | IC12 (Saccharomyces cerevisiae [2]) | IC50 (Vero)
CC(O)c1cc2c(o1)C(=O)c1ccccc1C2=O (stereo not given) | 14 µg/mL | 180 µg/mL | 0.41 µg/mL (≈ 1.69 µM)
CC(O)c1cc2c(o1)C(=O)c1cccc(O)c1C2=O (stereo not given) | 3 µg/mL | 10 µg/mL | 0.21 µg/mL (≈ 0.813 µM)
C=C(C)C1CC2=C(O1)C(=O)c1cccc(O)c1C2=O (stereo not given) | 80 µg/mL | 140 µg/mL | 
C=C(C)[C@@H]1OC2=C(C(=O)c3c(ccc(OC)c3OC)C2=O)[C@@H]1O | 47 µg/mL | > 1000 µg/mL | 3.7 µg/mL (≈ 11.7 µM)
C=C(C)[C@H]1CC2=C(O1)C(=O)c1cccc(OC)c1C2=O | 48 µg/mL | 280 µg/mL | 4.3 µg/mL (≈ 15.9 µM)
C=C(C)[C@H]1CC2=C(O1)C(=O)c1ccc(OC)c(OC)c1C2=O | 33 µg/mL | 120 µg/mL | 4.7 µg/mL (≈ 15.7 µM)
CC[C@@]1(O)C(=O)OCc2c1cc1n(c2=O)Cc2cc3ccccc3nc2-1 [CAMPTOTHECIN] | 0.6 µg/mL | 110 µg/mL | 0.054 µg/mL (≈ 0.155 µM)
